Data published in publication PMC7409366 (Bioorganic chemistry, 2020).
Read-outs that look alike come from different tables or passages of the source. Blank lines part the entries; values can stand above or below the compound they belong to.

What was measured:
[1] = system: CFA-induced rheumatoid arthritis in rats; experiment: Paw pressure test in CFA-induced rheumatoid arthritis; format: in vivo, rat
[2] = system: CFA-induced rheumatoid arthritis in rats; experiment: Incapacitance test in CFA-induced rheumatoid arthritis; format: in vivo, rat; conditions: for Δ Weight (incapacitance test): day 14 after CFA
FPR2 [3] = biological target: T1, FPR2 (Homo sapiens, UniProt P25090); experiment: Ca2+ mobilization in FPR2-transfected HL60 cells; format: cell-based
T1 sequence (P25090 1-351): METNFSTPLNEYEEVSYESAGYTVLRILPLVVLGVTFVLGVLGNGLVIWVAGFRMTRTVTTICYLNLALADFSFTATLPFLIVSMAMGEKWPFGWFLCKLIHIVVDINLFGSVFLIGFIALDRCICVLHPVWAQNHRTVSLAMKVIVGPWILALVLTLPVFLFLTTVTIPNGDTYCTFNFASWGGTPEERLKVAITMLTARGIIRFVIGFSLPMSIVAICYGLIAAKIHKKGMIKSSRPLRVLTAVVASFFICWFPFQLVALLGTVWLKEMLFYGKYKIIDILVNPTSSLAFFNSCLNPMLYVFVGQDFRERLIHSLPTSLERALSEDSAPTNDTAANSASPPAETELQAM

human neutrophils [4] = experiment: Human neutrophil chemotaxis; format: cell-based; conditions: read-out: Chemotaxis EC50
How it was run: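 Neutrophils from healthy-donor blood purified by dextran sedimentation, Histopaque 1077 gradient and hypotonic red-cell lysis, then washed twice into Ca/Mg-free HBSS; preparations >95% pure by light microscopy and >98% viable by trypan blue.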

human neutrophils [5] = experiment: Desensitization of human neutrophil chemotaxis toward WKYMVm; format: cell-based; conditions: 0.5 h, read-out: Chemotaxis IC50
FPR1 [6] = biological target: T2, FPR1 (Homo sapiens, UniProt P21462); experiment: Ca2+ mobilization in FPR1-transfected HL60 cells; format: cell-based
T2 sequence (P21462 1-350): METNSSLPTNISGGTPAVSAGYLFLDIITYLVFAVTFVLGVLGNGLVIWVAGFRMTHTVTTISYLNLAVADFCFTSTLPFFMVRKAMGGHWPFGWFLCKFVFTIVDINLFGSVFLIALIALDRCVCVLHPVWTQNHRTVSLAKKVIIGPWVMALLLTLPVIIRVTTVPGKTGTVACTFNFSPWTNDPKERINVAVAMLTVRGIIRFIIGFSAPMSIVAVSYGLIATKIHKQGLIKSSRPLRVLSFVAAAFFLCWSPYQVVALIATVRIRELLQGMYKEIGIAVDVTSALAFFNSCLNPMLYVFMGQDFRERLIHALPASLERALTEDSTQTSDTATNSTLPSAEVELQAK

[7] = system: collagen-induced arthritis and antigen-induced arthritis; conditions: 30 mg/kg i.p., mice, both models; cited from earlier work
FPR1 [8] = biological target: T2, FPR1; conditions: read-out: FPR1 EC50; EC10; cited from earlier work
FPR2 [9] = biological target: T1, FPR2; conditions: read-out: FPR2 EC50; EC10; cited from earlier work
FPR3 = conditions: read-out: FPR3 EC50; EC10; cited from earlier work

EC50 (FPR1 [6]): 3.9 ± 1.2 µM
EC50 (FPR2 [3]): 0.31 ± 0.09 µM
SMILES: COc1cccc(NC(=O)c2cc(C#N)c(=O)n(CC(=O)Nc3ccc(Br)cc3)c2C)c1 [Compound 9a, 1-[(4-Bromophenylcarbamoyl)methyl]-5-cyano-2-methyl-6-oxo-1,6-dihydro-pyridine-3-carboxylic acid (3-methoxyphenyl) amide]

EC50 (FPR1 [6]): 0.96 ± 0.39 µM
EC50 (FPR2 [3]): 0.44 ± 0.12 µM
SMILES: COc1ccc(NC(=O)c2cc(C#N)c(=O)n(CC(=O)Nc3ccc(Br)cc3)c2C)cc1 [Compound 9b, 1-[(4-Bromophenylcarbamoyl)methyl]-5-cyano-2-methyl-6-oxo-1,6-dihydro-pyridine-3-carboxylic acid (4-methoxyphenyl) amide]

EC50 (FPR1 [6]): 5.5 ± 1.6 µM
EC50 (FPR2 [3]): 4.1 ± 1.3 µM
SMILES: CCCn1ccc(=O)n(CC(=O)Nc2ccc(Br)cc2)c1=O [Compound 11d, N-(4-Bromophenyl)-2-(2,6-dioxo-3-propyl-3,6-dihydropyrimidin-1(2H)-yl)acetamide]

Further lines, the compound ahead of its results:

SMILES: COc1cccc(-c2cc(C#N)c(=O)n(CC(=O)Nc3ccc(Br)cc3)c2C)c1 [Compound 2a, N-(4-Bromophenyl)-2-[3-cyano-5-(3-methoxyphenyl)-6-methyl-2-oxopyridin-1(2H)-yl]acetamide]
effect on pain threshold (paw pressure test) ([1]; 10 mg/kg p.o., day 14 after CFA): effective between 30 and 60 min
pain threshold (paw pressure test) ([1]; 30 mg/kg p.o., day 14 after CFA, 15 to 45 min, CFA + vehicle 37.5 ± 1 g): 63.3 ± 2 g
effect on postural unbalance (incapacitance test) ([2]; 10 and 30 mg/kg p.o., between 15 and 60 min after administration): significantly reduced the postural unbalance
preference for FPR2 versus FPR1 (FPR2 [3]; ratio of EC50 values): 10 fold
EC50 (human neutrophils [4]): 0.02 ± 0.004 µM
IC50 (human neutrophils [5]): 6.1 ± 1.1 µM

SMILES: COc1ccc(-c2cc(C#N)c(=O)n(CC(=O)Nc3ccc(Br)cc3)c2C)cc1 [Compound 2b, N-(4-Bromophenyl)-2-[3-cyano-5-(4-methoxyphenyl)-6-methyl-2-oxopyridin-1(2H)-yl]acetamide]
EC50 (FPR1 [6]): 1 ± 0.2 µM
EC50 (FPR2 [3]): 0.48 ± 0.08 µM

SMILES: COc1ccc(-c2cc(C#N)c(=O)n(CC(=O)Nc3ccc(Br)cc3)c2C)cc1OC [Compound 2c, N-(4-Bromophenyl)-2-[3-cyano-5-(3,4-dimethoxyphenyl)-6-methyl-2-oxopyridin-1(2H)-yl]acetamide]
EC50 (FPR1 [6]): 33.2 ± 4.9 µM
EC50 (FPR2 [3]): 0.6 ± 0.2 µM
EC50 (human neutrophils [4]): 0.06 ± 0.015 µM
IC50 (human neutrophils [5]): 18.8 ± 3.2 µM

SMILES: CCOC(=O)c1cc(C#N)c(=O)n(CC(=O)Nc2ccc(Br)cc2)c1C [Compound 2d, 1-[(4-Bromophenylcarbamoyl)-methyl]-5-cyano-2-methyl-6-oxo-1,6-dihydropyridine-3-carboxylic acid ethyl ester]
EC50 (FPR1 [6]; read-out: FPR1-HL60 EC50, Ca2+ mobilization, mean of three independent experiments, N.A. = no activity (efficacy < 20% and EC50 < 50 μM as printed)): 3 µM
EC50 (human neutrophils [4]): 0.013 ± 0.001 µM
IC50 (human neutrophils [5]): 8.4 ± 1.2 µM

SMILES: CCOC(=O)c1cc(C(=O)Nc2cccc(OC)c2)c(=O)n(CC(=O)Nc2ccc(Br)cc2)c1C [Compound 6a, 1-[(4-Bromophenylcarbamoyl)methyl]-5-(3-methoxyphenylcarbamoyl)-2-methyl-6-oxo-1,6-dihydropyridine-3-carboxylic acid ethyl ester]
EC50 (FPR1 [6]): 0.4 ± 0.1 µM
preference for FPR1 (FPR1 [6]; FPR1 versus FPR2 EC50): about 72 fold
EC50 (FPR2 [3]): 28.9 ± 2.7 µM

SMILES: CCOC(=O)c1cc(C(=O)Nc2ccc(OC)cc2)c(=O)n(CC(=O)Nc2ccc(Br)cc2)c1C [Compound 6b, 1-[(4-Bromophenylcarbamoyl)methyl]-5-(4-methoxyphenylcarbamoyl)-2-methyl-6-oxo-1,6-dihydropyridine-3-carboxylic acid ethyl ester]
EC50 (FPR1 [6]): 7.9 ± 1.4 µM
EC50 (FPR2 [3]): 16.4 ± 3.3 µM

SMILES: COc1cccc(NC(=O)c2cc(-c3ccncc3)c(C)n(CC(=O)Nc3ccc(Br)cc3)c2=O)c1 [Compound 6c, 1-[(4-Bromophenylcarbamoyl)methyl]-2-methyl-6-oxo-1,6-dihydro-[3,4′]bipyridinyl-5-carboxylic acid (3-methoxyphenyl) amide]
EC50 (FPR1 [6]): 1.4 ± 0.4 µM
EC50 (FPR2 [3]): 1.8 ± 0.21 µM

SMILES: CC(C)c1c(NC(=O)Nc2ccc(Cl)cc2)c(=O)n(-c2ccccc2)n1C [Cpd43]
effect on arthritis disease severity [7]: significantly reduced disease severity

SMILES: COc1cccc(Nc2c(C(C)=O)c(C)nn(CC(=O)Nc3ccc(Br)cc3)c2=O)c1 [EC10]
EC50 (FPR1 [8]): 0.045 µM
EC50 (FPR2 [9]): 0.17 µM
effect on pain threshold (paw pressure test) ([1]; 10 and 30 mg/kg p.o., between 15 and 60 min, similar efficacy as EC3): increased the pain threshold
Δ Weight (incapacitance test) ([2]; 10 and 30 mg/kg p.o., 15 to 60 min, CFA + vehicle 62.8 ± 3.1 g): 40.2 ± 1.1 g
EC50 (FPR3): 0.21 µM

SMILES: CC(C)Cc1ccc(C(C)C(=O)O)cc1 (centres unmarked) [Ibuprofen, ibuprofen, reference compound]
Δ Weight (incapacitance test) ([2]; 100 mg kg−1 p.o., 15 to 30 min, CFA + vehicle 62.6 ± 2.5 g): 34.7 ± 6.1 g
